High-throughput results deposited in PubChem BioAssay by Johns Hopkins Ion Channel Center.
KCNQ1 pot – potentiates or activates the human KCNQ1 potassium channel; B-score at 10 µM; AID 2648; CHO-K1 KCNQ1, thallium flux FluxOR fluorescence; hits give high values; actives 0.35% (n = 310,000);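 active = fluorescence ratio B-score, a plate-corrected score, at least three library SD, with initial intensity B-score within 5 SD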
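assay system = KCNQ1-transfected CHO-K1 cells | medium = assay buffer with matched DMSO | probe or stimulus = depolarizing K+/Tl+ stimulus, K2SO4 and Tl2SO4 each 12.5 mM in 5x stock | dosing = single dose | incubation = dye 90 min, compound 20 min, room temperature | detection = kinetic FluxOR fluorescence, 10 s baseline plus 110 s post-stimulus | evaluation = ratio B score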
Kir21 block – Kir2.1 (mouse) channel inhibition | P35561 | HEK293-Kir2.1, FluxOR thallium flux fluorescence; hits give low values | B-score at 10 µM | actives 0.85% (n = 310,000);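 active = fluorescence ratio B-score at or below minus 3 SD of library scores, with starting-brightness B-score within 2 SD, cut at about -4.2 in these data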;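 also: channel flux triggered by added potassium and thallium sulfate stimulus; B-score of peak minus minimum fluorescence over baseline after thallium stimulus; more negative B-score means stronger Kir2.1 block with less thallium influx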
KCNK9 inh – inhibitors of human KCNK9 two-pore domain potassium channel; Q9NPC2; HEK293 KCNK9, FluxOR thallium flux fluorescence; hits give low values; B-score at 10 µM; actives 1.2% (n = 310,000);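 active = ratio B-score over 3 SD below the library mean, with starting fluorescence within 5 SD of its mean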;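 also: negative B-score means less thallium flux so channel inhibition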
KCNK3 inh – human KCNK3 channel inhibition, primary screen; O14649; CHO-KCNK3 thallium flux, FluxOR fluorescence; hits give low values; B-score at 10 µM; actives 0.84% (n = 340,000); AID 602410;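 active = B-score under library mean minus 4 SD, starting fluorescence ratio at most library mean plus 5 SD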;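 also: more negative B-score means stronger inhibition of thallium flux through KCNK3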
KCNQ1 block – human KCNQ1 channel inhibition; P51787; CHO-K1 KCNQ1, FluxOR thallium flux fluorescence; hits give high values; B-score at 10 µM; actives 1.3% (n = 310,000); AID 2642;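 active = compounds whose thallium flux B-score, printed positive for inhibition, exceeds three library SD while starting fluorescence stays within three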;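 also: channel opened by potassium depolarization with thallium stimulus after 20 min compound exposure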
hERG protect – hERG (human) protection from proarrhythmic block. Q12809. CHO-hERG, FluxOR thallium flux, dofetilide IC70 present. activation (rescue from dofetilide block), less the hit threshold, % at 10 µM. actives 0.51% (n = 310,000). AID 1511;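 active = activation above the mean of controls blocked by dofetilide plus 5 SD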;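 also: thallium influx through hERG after potassium depolarization seen as dye fluorescence rise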
Target sequence (Q12809 whole entry, looked up): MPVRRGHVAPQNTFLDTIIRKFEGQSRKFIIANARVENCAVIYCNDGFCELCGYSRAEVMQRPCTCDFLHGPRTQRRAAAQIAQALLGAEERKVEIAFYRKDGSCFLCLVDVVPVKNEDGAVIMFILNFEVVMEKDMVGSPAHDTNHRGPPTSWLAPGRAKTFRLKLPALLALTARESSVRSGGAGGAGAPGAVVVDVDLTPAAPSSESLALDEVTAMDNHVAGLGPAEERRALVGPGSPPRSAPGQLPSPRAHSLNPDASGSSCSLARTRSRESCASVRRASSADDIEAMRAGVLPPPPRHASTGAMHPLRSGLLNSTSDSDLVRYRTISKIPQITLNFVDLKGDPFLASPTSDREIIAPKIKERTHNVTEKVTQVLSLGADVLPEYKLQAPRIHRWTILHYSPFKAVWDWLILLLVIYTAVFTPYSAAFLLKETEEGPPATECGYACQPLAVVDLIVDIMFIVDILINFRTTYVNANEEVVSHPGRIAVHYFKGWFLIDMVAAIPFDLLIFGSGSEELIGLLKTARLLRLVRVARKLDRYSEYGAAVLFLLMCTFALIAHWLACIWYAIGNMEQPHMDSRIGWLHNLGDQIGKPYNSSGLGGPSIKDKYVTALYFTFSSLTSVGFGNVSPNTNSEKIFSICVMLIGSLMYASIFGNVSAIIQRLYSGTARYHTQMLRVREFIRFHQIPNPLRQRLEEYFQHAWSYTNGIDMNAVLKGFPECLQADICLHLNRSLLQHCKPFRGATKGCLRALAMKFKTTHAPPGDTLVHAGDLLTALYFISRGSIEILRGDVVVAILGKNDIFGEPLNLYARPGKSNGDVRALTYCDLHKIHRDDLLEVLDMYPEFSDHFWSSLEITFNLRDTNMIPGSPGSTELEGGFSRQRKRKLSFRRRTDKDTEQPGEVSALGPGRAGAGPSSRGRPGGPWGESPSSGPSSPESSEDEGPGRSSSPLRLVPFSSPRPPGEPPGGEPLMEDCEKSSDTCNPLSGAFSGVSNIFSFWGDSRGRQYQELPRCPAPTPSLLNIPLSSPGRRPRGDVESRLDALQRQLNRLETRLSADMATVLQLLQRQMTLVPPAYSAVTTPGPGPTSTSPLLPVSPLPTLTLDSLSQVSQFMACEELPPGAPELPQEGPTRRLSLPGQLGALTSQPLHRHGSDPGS
Hits are given with their value; – = inactive; · = not tested or not shown; ! = a repeat was not active. This is a sample that favours compounds with a hit; in the whole collection about 3.7% have one here.

SMILES	KCNQ1 pot	Kir21 block	KCNK9 inh	KCNK3 inh	KCNQ1 block	hERG protect
COc1ccc(C(=O)NCCCNC(=O)c2cnccn2)cc1	–	–	–	–	–	–
CCc1ccc(C(C(=O)NC2CCCC2)N(Cc2cccnc2)C(=O)c2csnn2)cc1 (stereo not drawn)	–	–	–	–	–	–
O=C(NC(=S)N1CCc2ccccc21)c1ccccc1	–	–	–	–	–	24
CCOc1ccc(N(CC(=O)N2CCCCCC2)S(=O)(=O)c2ccc(F)cc2)cc1	–	–	–	–	–	–
CC(/C=N/NC(=O)c1ccccc1F)c1ccccc1 (stereo not drawn)	–	–	–	–	–	–
CCOC(=O)c1nc(NCc2ccccc2F)c2ccccc2n1	–	–	–	–	–	–
CCN1CCN(S(=O)(=O)c2ccc(Cl)c(C(=O)N(C)Cc3cccc(Cl)c3Cl)c2)CC1	–	–	–	–	–	–
COc1ccc(S(=O)(=O)N2CCOC23CCN(S(=O)(=O)c2cc(F)ccc2F)CC3)cc1	–	–	–	–	–	–
COC(=O)[C@@H](c1ccccc1)N(C)S(=O)(=O)c1cccc(S(=O)(=O)N(C)[C@@H](C(=O)OC)c2ccccc2)c1	–	–	-7	–	–	–
COc1ccccc1NC(=O)Cc1noc(CSc2cc(C)c3ccccc3n2)n1	–	–	–	-9	–	–
Cc1cc(Cl)c(S(=O)(=O)N/N=C/c2ccc3c(c2)OCO3)c(Cl)c1	–	–	–	–	10	–
Cc1c(Cc2ccccc2)c(=O)oc2cc(OCC(=O)NC(Cc3ccc(Cl)cc3)C(=O)O)ccc12 (stereo not drawn)	–	–	-7.3	–	–	–
COc1cc2c(c(OC)c1CC=C(C)C)C[C@H](c1ccc(O)cc1O)CO2	–	–	–	–	–	–
CN(Cc1ccco1)S(=O)(=O)c1csc(C(N)=O)c1	–	–	–	–	–	–
CS(=O)(=O)c1sc(C#N)c2c1C(=O)CC(c1ccccc1)C2 (stereo not drawn)	27	–	–	–	–	–
C/C(=N\NC(=O)C1=NNC(=O)C1C)c1cccs1 (stereo not drawn)	–	–	–	–	–	–
Cc1sc2ncnc(SCC(=O)NC(=O)c3cccn3C)c2c1C	11	–	–	–	–	–
CCCn1c2c(c(O)c(C(=O)Nc3ncccc3C)c1=O)CCCC2	–	–	–	–	–	–
Cc1ccc(C2CC(=O)NC(SCc3ccccc3)=C2C#N)cc1 (stereo not drawn)	–	-4.3	–	–	–	–
Cc1cc(O)c(C(C)C)cc1NS(=O)(=O)c1ccccc1	–	-6.77	–	–	–	–
CC(C)N(C(=O)[C@H]1CC(CC(=O)NCCc2ccccn2)C(=O)N2CCc3c([nH]c4ccccc34)[C@]12C)C(C)C (stereo partly drawn)	·	·	·	–	·	·
CCOC(=O)C1=C(C)N=C2SCCC(=O)N2[C@@H]1c1cccs1	–	-4.3	–	–	–	–
CC1CCN(CCCNC(=O)c2ccc(CSCc3cccc(Cl)c3)o2)CC1	–	-6.65	–	–	–	–
CCOC(=O)c1sc2nccc(OC)c2c1N=CN(C)C	–	–	–	–	–	–
COc1ccccc1NC(=O)C(C)OC(=O)COc1cccc2c1OC(C)(C)C2 (stereo not drawn)	–	-4.6	–	–	–	–
SMILES	KCNQ1 pot	Kir21 block	KCNK9 inh	KCNK3 inh	KCNQ1 block	hERG protect
O=C(COC(=O)c1ccc2c(=O)n3c(nc2c1)CCC3)Nc1ccc(OC(F)F)cc1	–	–	–	–	–	–
CCN(c1nc(N)c(C(=O)N=C(N)N)nc1Cl)C(C)C	–	-5.7	–	–	–	–
COc1ccc(S(=O)(=O)Nc2cc(C)ccc2OC)cc1C	–	-7	–	–	–	–
OCCNCc1ccc(OCc2ccc(Cl)cc2Cl)cc1	–	-7.48	–	–	–	–
OCC[C@@H]1NCc2cc(CO)cc(-c3ccccc3)c21	·	·	·	-9.93	·	·
C#Cc1ccc(CN2CCCC(C(=O)Nc3ccccc3Oc3cccnc3)C2)cc1 (stereo not drawn)	–	-5.1	–	–	–	–
COC(=O)c1cc2c(N)c(C(=O)c3ccccc3)sc2nc1C(OC)OC	–	–	–	–	–	–
Cc1ccc(-c2csc(=S)[nH]2)cc1	94	–	–	–	–	97
Clc1ccc(N=c2ssnc2Cl)cc1	–	–	–	–	–	–
CCC12CN(S(=O)(=O)c3ccc(C)cc3)CC(CC)(CN(S(=O)(=O)c3ccc(C)cc3)C1)C2=O	–	–	–	-9.1	–	–
Cc1ccc(CNC(=O)c2ccc3c(=O)[nH]c4c(C(=O)NCC5CCCO5)sc(=S)n4c3c2)cc1 (stereo not drawn)	–	–	–	–	10	–
O=c1[nH]cnc(O)c1C1C=CC=CC=C1	·	·	·	–	·	·
COc1ccc(OC)c(C2C3CN(C(C)C)CC=C3C(C#N)=C(N)C2(C#N)C#N)c1 (stereo not drawn)	–	–	–	–	6	–
COc1cc(/C=C/C(=O)c2cccc([N+](=O)[O-])c2)cc(OC)c1OC	–	-4.7	–	–	–	–
COc1ccc(OCCCC(=O)N(C)CC(=O)Nc2ccccc2Cl)cc1	–	–	–	–	–	–
O=C(NC(Cc1c[nH]c2ccccc12)C(=O)N/N=C/c1cccc2ccccc12)c1cccs1 (stereo not drawn)	–	–	–	–	6	–
CCOc1ccccc1NC(=O)Nc1ccc2c(c1)OCO2	–	–	–	–	–	–
COCCNC(=O)c1ccc(CS(=O)(=O)c2cccc(C(F)(F)F)c2)o1	–	–	–	–	–	–
CCOC(=O)c1c(-c2ccc(F)cc2)csc1/N=C/N(C)C	–	–	–	–	–	–
CCc1ccc2[nH]c(=O)c(CN(CCCN3CCOCC3)C(=O)Nc3cccc(Cl)c3)cc2c1	–	–	–	–	6	–
c1csc(-c2nc(NCC3CCCO3)c3ccccc3n2)c1 (stereo not drawn)	–	–	–	–	–	–
Cc1c(C(=O)N2CCN(Cc3ccccc3)CC2)oc2c1C(=O)CC(C)(C)C2	–	–	–	–	–	–
COc1ccccc1C(=O)NC(=S)NNC(=O)c1sc2ccccc2c1Cl	46	–	–	–	–	86
COc1cc(C2C3=C(COC3=O)OC(C)(C)Oc3cc4c(cc32)OCO4)cc(OC)c1OC (stereo not drawn)	·	·	·	–	·	·
CC(NCc1cc(Br)ccc1OCC(=O)NCc1ccccc1)c1ccccc1 (stereo not drawn)	–	-15.5	–	–	6	–
CC(=O)Nc1ccc(-c2cc(C(=O)O)c3ccccc3n2)cc1	–	–	–	–	–	–
CCOC(=O)C1(Cc2ccccc2)CCN(Cc2cn[nH]c2-c2ccccc2)CC1	–	-4.8	–	–	–	–
COc1ccc(NC(=O)c2ccc(Cl)c(S(=O)(=O)N3CCc4ccccc4C3)c2)cn1	–	–	–	-10.2	–	–
O=C(Nc1ccc(C(=O)Oc2ccccc2)c(O)c1)c1ccccc1	–	–	-7.2	–	–	–
C=C1[C@@H](O)[C@H](Cc2ccccc2)N(Cc2ccccc2Br)S1(=O)=O	·	·	·	–	·	·
